From ChEMBL document CHEMBL1629583, “Establishment of in vitro susceptibility testing methodologies and comparative activities of piperacillin in combination with the penem {beta}-lactamase inhibitor BLI-489” (2009)
Values after ≈ are worked out from the molar mass of the structure shown.

Experiments:
Assay type in all cases: functional
[1] = tested on: Pseudomonas aeruginosa; test: Antimicrobial activity against Pseudomonas aeruginosa clinical isolate after 18 to 22 hrs by broth microdilution method in presence of beta-lactamase inhibitor Tazobactam
Summary of the method: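 Piperacillin-tazobactam was tested by CLSI broth microdilution in Mueller-Hinton II broth against clinical isolates. Inoculum was 10^5 CFU/ml, with 18 to 22 h incubation at 35°C in ambient air. MIC was read as the lowest concentration completely inhibiting visible growth.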

[2] = tested on: Klebsiella pneumoniae; test: Antimicrobial activity against AmpC- producing Klebsiella pneumoniae clinical isolate after 18 to 22 hrs by broth microdilution method in presence of beta-lactamase inhibitor Tazobactam
Summary of the method: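 Piperacillin-tazobactam was tested on recent clinical isolates by CLSI broth microdilution in Mueller-Hinton II broth, with tazobactam at constant 4 μg/ml. Wells held 10^5 CFU/ml and were incubated 18 to 22 h at 35°C in ambient air. MIC was the lowest concentration with no growth visible to the unaided eye.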

[3] = tested on: Bacteroides thetaiotaomicron; test: Antimicrobial activity against Bacteroides thetaiotaomicron clinical isolate after 18 to 22 hrs by broth microdilution method in presence of beta-lactamase inhibitor BLI-489
[4] = tested on: Klebsiella pneumoniae; test: Antimicrobial activity against class A extended spectrum beta-lactamase- producing Klebsiella pneumoniae clinical isolate after 18 to 22 hrs by broth microdilution method in presence of beta-lactamase inhibitor BLI-489
Summary of the method: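 Piperacillin serially diluted with BLI-489 held at a constant 4 μg/ml, by CLSI broth microdilution in Mueller-Hinton II broth. Inoculum was 10^5 CFU/ml. Plates were incubated 18 to 22 h at 35°C in ambient air. MIC was the lowest concentration completely inhibiting growth seen by the unaided eye.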

[5] = tested on: Providencia stuartii; test: Antimicrobial activity against Providencia stuartii clinical isolate after 18 to 22 hrs by broth microdilution method in presence of beta-lactamase inhibitor BLI-489
Summary of the method: (§1)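 CLSI broth microdilution in Mueller-Hinton II broth. Serial dilutions of piperacillin were tested with BLI-489 held at a constant 4 μg/ml. Inoculum was 10^5 CFU/ml. Plates were incubated 18 to 22 h at 35°C in ambient air. MIC was the lowest concentration giving complete growth inhibition by unaided eye.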

[6] = tested on: Bacteroides uniformis; test: Antimicrobial activity against Bacteroides uniformis clinical isolate after 18 to 22 hrs by broth microdilution method
[7] = tested on: Pseudomonas aeruginosa; test: Antimicrobial activity against Pseudomonas aeruginosa clinical isolate after 18 to 22 hrs by broth microdilution method in presence of beta-lactamase inhibitor BLI-489; summary of the method: as §1
[8] = tested on: Enterococcus faecalis; test: Antimicrobial activity against Enterococcus faecalis clinical isolate after 18 to 22 hrs by broth microdilution method in presence of beta-lactamase inhibitor BLI-489
Summary of the method: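 CLSI broth microdilution in Mueller-Hinton II broth. Piperacillin serial dilutions were combined with BLI-489 held constant at 4 μg/ml. Inoculum was 10^5 CFU/ml. Plates were incubated 18 to 22 h at 35°C in ambient air. MIC was the lowest concentration completely inhibiting growth seen by the unaided eye. Piperacillin-tazobactam interpretive criteria were applied.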

CCN1CCN(C(=O)N[C@@H](C(=O)N[C@@H]2C(=O)N3[C@@H]2SC(C)(C)[C@@H]3C(=O)O)c2ccccc2)C(=O)C1=O [PIPERACILLIN]
MIC50 [1]: 16 µg/mL
MIC90 [1]: > 128 µg/mL
MIC50 [2]: 32 µg/mL
MIC90 [2]: > 128 µg/mL
MIC50 [3]: 16 µg/mL
MIC90 [3]: 16 µg/mL
MIC50 [4]: 16 µg/mL
MIC90 [4]: 32 µg/mL
MIC50 [5]: 1 µg/mL
MIC90 [5]: 8 µg/mL
MIC50 [6]: 16 µg/mL (≈ 30.9 µM)
MIC90 [6]: 32 µg/mL (≈ 61.8 µM)
MIC50 [7]: 8 µg/mL
MIC90 [7]: 64 µg/mL
MIC50 [8]: 2 µg/mL
MIC90 [8]: 4 µg/mL
